Data taken from ChEMBL document CHEMBL1124622, “Synthesis and antiviral activity of 3'-C-cyano-3'-deoxynucleosides” (J Med Chem, 1989).
In brackets after ≈: the same amount, converted by molar mass.

Tests used:
Semliki Forest virus = test: Minimum inhibitory concentration against forest virus in Vero cell cultures; type: functional
Method in brief: (§1)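 Confluent HeLa, Vero or primary rabbit kidney cell cultures in microtiter trays are inoculated with 100 CCID50 of virus. After 1 h adsorption, residual virus is removed and cells are incubated with varying compound concentrations. Cytopathogenicity is recorded once it is complete in untreated virus-infected controls. MIC is the concentration inhibiting virus-induced cytopathogenicity.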

[1] = Minimum cytotoxic concentration in Vero cell cultures; type: cell-based; settings: chlorocebus sabaeus, Vero cells
[2] = system: Vesicular stomatitis virus; test: (§2) Minimum inhibitory concentration against Vesicular stomatitis virus in primary rabbit kidney cell cultures; type: functional; method in brief: as §1
Vaccinia virus = test: (§3) Minimum inhibitory concentration against Vaccinia virus in primary rabbit kidney cell cultures; type: functional; settings: Orthopoxvirus vaccinia; method in brief: as §1
[3] = system: Mammalian orthoreovirus 1; test: Minimum inhibitory concentration against reovirus in Vero cell cultures; type: functional; method in brief: as §1
[4] = Minimum cytotoxic concentration in primary rabbit kidney cell cultures; type: cell-based, Oryctolagus cuniculus; settings: primary rabbit kidney cells
Human respirovirus 3 = test: Minimum inhibitory concentration against parainfluenza 3 virus in Vero cell cultures; type: functional; method in brief: as §1
Coxsackievirus B4 = test: Minimum inhibitory concentration against Coxsackie virus B4 in Vero cell cultures; type: functional; settings: Enterovirus B; method in brief: as §1
Sindbis virus = test: Minimum inhibitory concentration against Sindbis virus in Vero cell cultures; type: functional; method in brief: as §1
Homo sapiens = species on record: Homo sapiens; test: Cytotoxic dose against uninfected human MT-4 cell; type: functional; settings: MT4, read-out: CD50 (the source's name)
Method in brief: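 Cytotoxicity counterpart of the HIV assay: uninfected human MT-4 lymphocytes exposed to the compounds. CD50 is the dose that reduces viability of these uninfected cells by 50%.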

HeLa [5] = test: Minimum inhibitory concentration against polio virus 1 in HeLa cell cultures; type: functional; settings: Homo sapiens; method in brief: as §1
[6] = system: Human immunodeficiency virus 1; test: Effective dose against HIV-1 induced cytopathogenicity in human MT-4 cell.; type: functional; settings: Human immunodeficiency virus 1, MT4; read-out: ED50 (the source's name)
Method in brief: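 HIV (HTLV-III_B) is taken from the culture supernatant of a persistently infected HUT-78 line. Human MT-4 lymphocytes are infected and the assay scores inhibition of virus-induced cytopathogenicity. ED50 is the dose giving 50% protection of MT-4 cells against the viral cytopathic effect.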

HeLa [7] = test: Minimum inhibitory concentration against Vesicular stomatitis virus in HeLa cell cultures; type: functional; settings: Homo sapiens; method in brief: as §1
[8] = Minimum cytotoxic concentration in HeLa cell cultures; type: cell-based; settings: human, HeLa cells
[9] = system: Moloney murine sarcoma virus; test: In vitro effective dose against Moloney murine sarcoma virus induced transformation of C3H embryo fibroblast cells.; type: functional; settings: read-out: ED50 (the source's name)
Method in brief: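 C3H mouse embryo cells are seeded at 20 000 cells/mL per well and grown 24 h. They are infected with 80 foci-forming units of Moloney MSV for 90 min, then given fresh medium with varying compound concentrations. Transformation is examined microscopically after 6-7 days. ED50 is the dose giving a 50% reduction in transformation.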

HeLa [10] = test: Minimum inhibitory concentration against Coxsackie virus B4 in HeLa cell cultures; type: functional; settings: Homo sapiens; method in brief: as §1
[11] = In vitro minimum cytotoxic concentration in C3H embryo fibroblast cells.; type: functional; settings: Mus musculus
Method in brief: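 Minimal cytotoxic concentration in C3H mouse embryo cells, run in the same 48-well setup as the MSV transformation assay: the concentration producing microscopically visible alteration of cell morphology.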

Oryctolagus cuniculus [12] = species on record: Oryctolagus cuniculus; test: as §2; type: functional; method in brief: as §1
Oryctolagus cuniculus [13] = species on record: Oryctolagus cuniculus; test: as §3; type: functional; method in brief: as §1
Oryctolagus cuniculus [14] = species on record: Oryctolagus cuniculus; test: Minimum inhibitory concentration against Herpes simplex virus 1(KOS) in primary rabbit kidney cell cultures; type: functional; method in brief: as §1
Oryctolagus cuniculus [15] = species on record: Oryctolagus cuniculus; test: Minimum cytotoxic concentration in primary rabbit kidney cell cultures
Oryctolagus cuniculus [16] = species on record: Oryctolagus cuniculus; test: Minimum inhibitory concentration against Herpes simplex virus 2 (G) in primary rabbit kidney cell cultures; type: functional; method in brief: as §1

Row | SMILES | MIC (Semliki Forest virus) [µg/mL] | MCC [1] [µg/mL] | MIC [2] [µg/mL] | MIC (Vaccinia virus) [µg/mL] | MIC [3] [µg/mL] | MCC [4] [µg/mL] | MIC (Human respirovirus 3) [µg/mL] | MIC (Coxsackievirus B4) [µg/mL] | MIC (Sindbis virus) [µg/mL] | CC50 (Homo sapiens) [µM] | MIC (HeLa [5]) [µg/mL] | EC50 [6] [µM] | MIC (HeLa [7]) [µg/mL] | MCC [8] [µg/mL] | EC50 [9] [µg/mL] | MIC (HeLa [10]) [µg/mL] | MCC [11] [µg/mL] | other results
1 | CC(C)(C)[Si](C)(C)OC[C@H]1O[C@@H](n2cnc3c(N)ncnc32)[C@H](O[Si](C)(C)C(C)(C)C)[C@@H]1C#N | > 4 | 10 | > 4 | > 4 | > 4 | 10 | > 4 | > 4 | > 4 | 5.1 | > 200 | 2.1 | 150 (≈ 297 µM) | 400 | > 1.6 | > 200 | 8 | 
2 | CC(C)(C)[Si](C)(C)OC[C@H]1O[C@@H](n2ccc(=O)[nH]c2=O)[C@H](O[Si](C)(C)C(C)(C)C)[C@@H]1C#N | > 4 | > 10 | > 4 | > 4 | > 4 | > 10 | > 4 | > 4 | > 4 | 6.6 | > 10 | 3.2 | > 10 | > 40 | 5.6 (≈ 11.6 µM) | > 10 | > 8 | 
3 | Cc1cn([C@H]2C[C@H](C#N)[C@@H](CO)O2)c(=O)[nH]c1=O | > 10 | > 10 | > 40 | 20 (≈ 79.6 µM) | > 10 | 100 | > 10 | > 10 | > 10 | 30 | > 100 | > 16 | > 100 | 200 | > 16 | > 100 | 80 | 
4 | N#C[C@H]1[C@@H](O)[C@H](n2ccc(=O)[nH]c2=O)O[C@@H]1CO | > 100 | > 200 | > 200 | > 200 | > 100 | > 200 | > 100 | > 100 | > 100 | 147 | > 200 | > 80 | > 200 | > 200 | > 200 | > 200 | > 200 | 
5 | CC(C)(C)[Si](C)(C)OC[C@H]1O[C@@H](n2ccc(=O)[nH]c2=O)[C@H](O[Si](C)(C)C(C)(C)C)[C@H]1C#N | > 1 | 4 | > 1 | > 1 | > 1 | > 4 | > 1 | > 1 | > 1 | 1.6 | > 4 | > 6.04 | > 1 | 4 | 2.2 (≈ 4.57 µM) | > 4 | > 3.2 | 
6 | N#C[C@@H]1[C@@H](O)[C@H](n2cnc3c(N)ncnc32)O[C@@H]1CO | 20 (≈ 72.4 µM) | 200 | > 200 | 4 (≈ 14.5 µM) | > 100 | 200 | 70 (≈ 253 µM) | 100 (≈ 362 µM) | 10 (≈ 36.2 µM) | 2.9 | > 200 | > 1.6 | 150 (≈ 543 µM) | 400 | 6.6 (≈ 23.9 µM) | > 200 | > 40 | 
7 | Cc1cn([C@H]2C[C@@H](C#N)[C@@H](CO)O2)c(=O)[nH]c1=O | > 400 | > 400 | > 400 | > 400 | > 200 | > 400 | > 200 | > 400 | > 400 | > 250 | > 400 | > 250 | > 400 | > 400 | > 250 | > 400 | > 250 | 
8 | N#C[C@@H]1[C@@H](O)[C@H](n2ccc(=O)[nH]c2=O)O[C@@H]1CO | > 200 | 400 | > 200 | 4 (≈ 15.8 µM) | > 200 | > 200 | > 200 | > 200 | > 200 | > 400 | > 200 | > 400 | > 200 | > 400 | 260 (≈ 1030 µM) | > 200 | 400 | 
9 | Cc1cn(C2C=C(C#N)C(CO)O2)c(=O)[nH]c1=O (centres undefined) | > 40 | > 100 | > 100 | > 100 | > 40 | 200 | > 40 | > 100 | > 100 | 24 | > 200 | > 50 | 150 (≈ 602 µM) | 400 | 191 (≈ 766 µM) | > 200 | > 250 | 
10 | N#CC1C(CO)OC(n2ccc(N)nc2=O)C1O (centres undefined) | > 100 | 200 | > 100 | 40 (≈ 159 µM) | > 100 | > 100 | > 100 | > 100 | > 100 | 22.7 | > 40 | > 10 | 70 (≈ 278 µM) | 100 | 43 (≈ 170 µM) | > 40 | > 200 | 
11 | CC(C)(C)[Si](C)(C)OCC1OC(n2ccc(N)nc2=O)C(O[Si](C)(C)C(C)(C)C)C1C#N (centres undefined) | > 4 | 10 | > 4 | > 4 | > 4 | > 10 | > 4 | > 4 | > 4 | 6.1 | > 1 | > 3.2 | > 1 | > 4 | > 1.6 | > 1 | 8 | 
12 | Cc1cn(C2CC(C#N)C(CO[Si](C)(C)C(C)(C)C)O2)c(=O)[nH]c1=O (centres undefined) | > 100 | > 100 | > 40 | > 40 | 20 (≈ 54.7 µM) | > 100 | > 100 | > 100 | > 100 | 31 | > 40 | > 16 | > 40 | 100 | > 16 | > 40 | 80 | 
13 | Cc1cn(C2OC(CO)C(C#N)C2O)c(=O)[nH]c1=O (centres undefined) | 300 (≈ 1120 µM) | > 200 | > 200 | 150 (≈ 561 µM) | > 200 | 400 | > 100 | > 100 | 150 (≈ 561 µM) | 232 | > 200 | > 250 | > 200 | > 400 | > 250 | > 200 | > 250 | 
14 | CC(=O)Nc1ccn(C2OC(CO[Si](C)(C)C(C)(C)C)C(C#N)C2O[Si](C)(C)C(C)(C)C)c(=O)n1 (centres undefined) | > 4 | > 4 | > 1 | > 1 | > 4 | > 4 | > 4 | > 4 | > 4 | 4.8 | > 4 | > 3.2 | > 1 | > 4 | 2.2 (≈ 4.21 µM) | 2 (≈ 3.83 µM) | > 3.2 | 
15 | Nc1nccc2c1ncn2[C@@H]1C[C@H](CO)[C@@H](O)[C@H]1O [3-DEAZAARISTEROMYCIN A] | > 400 | 400 | 0.7 (≈ 2.65 µM) | 2 (≈ 7.57 µM) | 7 (≈ 26.5 µM) | > 400 | 4 (≈ 15.1 µM) | 100 (≈ 378 µM) | 300 (≈ 1140 µM) |  | > 400 |  | 1 (≈ 3.78 µM) | > 400 |  | > 400 |  | 
16 | NC(=O)c1ncn([C@@H]2O[C@H](CO)[C@@H](O)[C@H]2O)n1 [RIBAVIRIN] | 300 (≈ 1230 µM) | > 400 |  |  | 70 (≈ 287 µM) |  | 40 (≈ 164 µM) | 100 (≈ 409 µM) | 70 (≈ 287 µM) |  | 70 (≈ 287 µM) |  | 20 (≈ 81.9 µM) | > 200 |  | 70 (≈ 287 µM) |  | MIC (Oryctolagus cuniculus [12]): 300 µg/mL (≈ 1230 µM); MIC (Oryctolagus cuniculus [13]): 10 µg/mL (≈ 40.9 µM); MIC (Oryctolagus cuniculus [14]): > 400 µg/mL; MCC (Oryctolagus cuniculus [15]): > 400 µg/mL; MIC (Oryctolagus cuniculus [16]): > 400 µg/mL
17 | Nc1ncnc2c1ccn2[C@@H]1O[C@H](CO)[C@@H](O)[C@H]1O [TUBERCIDIN] | > 0.1 | 0.4 | 0.07 (≈ 0.263 µM) | 0.1 (≈ 0.376 µM) | > 0.1 |  | > 0.1 | > 0.1 | 0.2 (≈ 0.751 µM) |  | 0.4 (≈ 1.5 µM) |  | 0.07 (≈ 0.263 µM) | > 0.4 |  | 0.4 (≈ 1.5 µM) |  | MCC (Oryctolagus cuniculus [15]): > 0.4 µg/mL
